Test results from ChEMBL document CHEMBL3297654, “Synthesis, antimicrobial and cytotoxic activities, and structure-activity relationships of gypsogenin derivatives against human cancer cells” (Eur J Med Chem, 2014).
≈ marks a conversion by molar mass, not a printed value. Calls of active or inactive are those of the source. The rule behind the calls is not given here.

Columns and labels:
HL-60 [1] = test: Antiproliferative activity against human HL60 cells after 24 and 72 hrs by MTT assay; type: functional, cell-based
Procedure, shortened: (§1)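 ATCC human cell lines are kept in RPMI, DMEM or McCoy's 5A with 10–15% heat-inactivated FCS at 37 °C and 5% CO2. They are seeded at 1×10^4–1×10^5 cells/mL in 48-well plates and exposed to 0.5, 10, 20 or 40 µM. Viability is read by MTT (590 nm) at 24 and 72 h. Growth is expressed relative to untreated cells and IC50 is fitted, in triplicate.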

SAOS-2 [2] = test: Induction of apoptosis in human Saos2 cells at 20 uM after 48 hrs by Hoechst 33258/propidium iodide staining based phase contrast microscopic analysis; type: functional
Procedure, shortened: (§2)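 Cells in 48-well plates treated with 0.5, 10, 20 or 40 µM for 24 and 48 h. Values are read at 48 h, 20 µM for test agents and 0.5 µM for controls. Staining is Hoechst 33258/propidium iodide double staining with fluorescence microscopy. Blue nuclei are viable or early-to-mid apoptotic, and pink nuclei are late apoptotic or necrotic. Apoptosis and necrosis are scored from chromatin condensation as % of cells. Cells are grown at 37 °C in 5% CO2 in RPMI, DMEM or McCoy's 5A with 10–15% heat-inactivated FCS.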

[3] = Antiproliferative activity against human Saos2 cells after 24 and 72 hrs by MTT assay; type: functional, cell-based; settings: SAOS-2; procedure, shortened: as §1
MCF7 [4] = test: Induction of apoptosis in human MCF7 cells at 20 uM after 48 hrs by Hoechst 33258/propidium iodide staining based phase contrast microscopic analysis; type: functional; procedure, shortened: as §2
Enterococcus faecalis = test: Antimicrobial activity against Enterococcus faecalis ATCC 29212 assessed as zone of inhibition at 30 uL for 24 hrs at 37 degC by disk diffusion test; type: functional, organism-based
Procedure, shortened: (§3)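 Compound (30 µL of a fresh 1000 µg/mL DMSO stock) goes into a 6 mm well cut in Mueller Hinton agar inoculated with 0.1 mL broth culture adjusted to 0.5 McFarland (about 1×10^8 cells/mL). Plates are incubated 24 h at 37 °C, then zone of inhibition diameter is measured in mm.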

Pseudomonas aeruginosa = test: Antimicrobial activity against Pseudomonas aeruginosa ATCC 35032 assessed as zone of inhibition at 30 uL for 24 hrs at 37 degC by disk diffusion test; type: functional, organism-based; procedure, shortened: as §3
Bacillus thuringiensis [5] = test: Antimicrobial activity against Bacillus thuringiensis assessed as zone of inhibition at 30 uL for 24 hrs at 30 degC by disk diffusion test; type: functional
Procedure, shortened: (§4)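 Agar well diffusion on Mueller Hinton agar seeded with 0.1 mL broth culture (18–24 h), adjusted to 0.5 McFarland (about 1×10^8 bacteria or 1×10^6 yeast cells/mL). A 6 mm well is filled with 30 µL of compound from a fresh 1000 µg/mL DMSO stock. Plates are held at 30 °C for 24 h and inhibition zone diameter is read in mm.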

Klebsiella pneumoniae = test: Antimicrobial activity against Klebsiella pneumoniae ATCC 13882 assessed as zone of inhibition at 30 uL for 24 hrs at 37 degC by disk diffusion test; type: functional, organism-based; procedure, shortened: as §3
Bacillus cereus [6] = test: Antimicrobial activity against Bacillus cereus ATCC 11778 assessed as zone of inhibition at 30 uL for 24 hrs at 30 degC by disk diffusion test; type: functional; procedure, shortened: as §4
[7] = tested on: Staphylococcus epidermidis; test: Antimicrobial activity against Staphylococcus epidermidis ATCC 12228 assessed as zone of inhibition at 30 uL for 24 hrs at 37 degC by disk diffusion test; type: functional, organism-based; procedure, shortened: as §3
Saccharomyces cerevisiae = test: Antimicrobial activity against Saccharomyces cerevisiae ATCC 9763 assessed as zone of inhibition at 30 uL for 24 hrs at 30 degC by disk diffusion test; type: functional, organism-based; procedure, shortened: as §4
Caco-2 [8] = test: Antiproliferative activity against human Caco2 cells after 24 and 72 hrs by MTT assay; type: functional, cell-based; procedure, shortened: as §1
HT-29 [9] = test: Induction of necrosis in human HT-29 cells at 20 uM after 48 hrs by Hoechst 33258/propidium iodide staining based phase contrast microscopic analysis; type: functional; procedure, shortened: as §2
HeLa [10] = test: Induction of necrosis in human HeLa cells at 20 uM after 48 hrs by Hoechst 33258/propidium iodide staining based phase contrast microscopic analysis; type: functional; procedure, shortened: as §2
Candida albicans = test: Antimicrobial activity against Candida albicans ATCC 10231 assessed as zone of inhibition at 30 uL for 24 hrs at 30 degC by disk diffusion test; type: functional, organism-based; procedure, shortened: as §4
MCF7 [11] = test: Antiproliferative activity against human MCF7 cells after 24 and 72 hrs by MTT assay; type: functional, cell-based; procedure, shortened: as §1
HL-60 [12] = test: Induction of apoptosis in human HL60 cells at 20 uM after 48 hrs by Hoechst 33258/propidium iodide staining based phase contrast microscopic analysis; type: functional; procedure, shortened: as §2
Bacillus cereus [13] = test: Antimicrobial activity against Bacillus cereus ATCC 11778 for 24 hrs by microdillution method; type: functional
Procedure, shortened: (§5)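 Broth microdilution. Compound is dissolved in DMSO (2 mg/mL) and diluted in Mueller Hinton broth as two-fold serial dilutions from 256 to 0.125 µg/mL. Bacteria are pre-grown in nutrient broth at 30 °C, and the final inoculum is about 10^6 cfu/mL. Tests are incubated 37 °C for 24 h. MIC is the lowest concentration giving complete inhibition. Streptomycin is the positive control.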

Caco-2 [14] = test: Induction of apoptosis in human Caco2 cells at 20 uM after 48 hrs by Hoechst 33258/propidium iodide staining based phase contrast microscopic analysis; type: functional; procedure, shortened: as §2
Caco-2 [15] = test: Induction of necrosis in human Caco2 cells at 20 uM after 48 hrs by Hoechst 33258/propidium iodide staining based phase contrast microscopic analysis; type: functional; procedure, shortened: as §2
HeLa [16] = test: Induction of apoptosis in human HeLa cells at 20 uM after 48 hrs by Hoechst 33258/propidium iodide staining based phase contrast microscopic analysis; type: functional; procedure, shortened: as §2
Micrococcus luteus = test: Antimicrobial activity against Micrococcus luteus ATCC 9341 assessed as zone of inhibition at 30 uL for 24 hrs at 30 degC by disk diffusion test; type: functional, organism-based; procedure, shortened: as §4
HT-29 [17] = test: Induction of apoptosis in human HT-29 cells at 20 uM after 48 hrs by Hoechst 33258/propidium iodide staining based phase contrast microscopic analysis; type: functional; procedure, shortened: as §2
Escherichia coli = test: Antimicrobial activity against Escherichia coli ATCC 25922 assessed as zone of inhibition at 30 uL for 24 hrs at 37 degC by disk diffusion test; type: functional, organism-based; procedure, shortened: as §3
SAOS-2 [18] = test: Induction of necrosis in human Saos2 cells at 20 uM after 48 hrs by Hoechst 33258/propidium iodide staining based […] microscopic analysis; type: functional; procedure, shortened: as §2
Staphylococcus aureus = test: Antimicrobial activity against Staphylococcus aureus ATCC 25923 assessed as zone of inhibition at 30 uL for 24 hrs at 37 degC by disk diffusion test; type: functional, organism-based; procedure, shortened: as §3
Nakaseomyces glabratus = test: Antimicrobial activity against Candida glabrata assessed as zone of inhibition at 30 uL for 24 hrs at 30 degC by disk diffusion test; type: functional, organism-based; procedure, shortened: as §4
HL-60 [19] = test: Induction of necrosis in human HL60 cells at 20 uM after 48 hrs by Hoechst 33258/propidium iodide staining based phase contrast microscopic analysis; type: functional; procedure, shortened: as §2
Salmonella typhimurium = test: Antimicrobial activity against Salmonella typhimurium ATCC 14028 assessed as zone of inhibition at 30 uL for 24 hrs at 37 degC by disk diffusion test; type: functional, organism-based; settings: Salmonella enterica subsp. enterica serovar Typhimurium; procedure, shortened: as §3
MCF7 [20] = test: Induction of necrosis in human MCF7 cells at 20 uM after 48 hrs by Hoechst 33258/propidium iodide staining based phase contrast microscopic analysis; type: functional; procedure, shortened: as §2
Cyberlindnera jadinii = test: Antimicrobial activity against Candida utilis ATCC 9950 assessed as zone of inhibition at 30 uL for 24 hrs at 30 degC by disk diffusion test; type: functional, organism-based; procedure, shortened: as §4
HeLa [21] = test: Antiproliferative activity against human HeLa cells after 24 and 72 hrs by MTT assay; type: functional, cell-based; procedure, shortened: as §1
HT-29 [22] = test: Antiproliferative activity against human HT-29 cells after 24 and 72 hrs by MTT assay; type: functional, cell-based; procedure, shortened: as §1
Bacillus thuringiensis [23] = test: Antimicrobial activity against Bacillus thuringiensis for 24 hrs by microdillution method; type: functional; procedure, shortened: as §5
Bacillus subtilis [24] = test: Antimicrobial activity against Bacillus subtilis ATCC 6633 assessed as zone of inhibition at 30 uL for 24 hrs at 30 degC by disk diffusion test; type: functional; procedure, shortened: as §4
Bacillus subtilis [25] = test: Antimicrobial activity against Bacillus subtilis ATCC 6633 for 24 hrs by microdillution method; type: functional; procedure, shortened: as §5
Candida tropicalis = test: Antimicrobial activity against Candida tropicalis assessed as zone of inhibition at 30 uL for 24 hrs at 30 degC by disk diffusion test; type: functional, organism-based; procedure, shortened: as §4
Proteus vulgaris = test: Antimicrobial activity against Proteus vulgaris ATCC 33420 assessed as zone of inhibition at 30 uL for 24 hrs at 37 degC by disk diffusion test; type: functional, organism-based; procedure, shortened: as §3

CC1(C)CC[C@]2(C(=O)OCc3ccccc3)CC[C@]3(C)C(=CC[C@@H]4[C@@]5(C)CC[C@H](O)[C@@](C)(/C=N/NC(N)=S)[C@@H]5CC[C@]43C)[C@@H]2C1
IC50 (HL-60 [1]): 6.21 µM
Activity (SAOS-2 [2]): 5%
IC50 [3]: 6.97 µM
Activity (MCF7 [4]): 4%
diameter of the inhibition zone (DIZ) (Enterococcus faecalis): inactive
diameter of the inhibition zone (DIZ) (Pseudomonas aeruginosa): inactive
diameter of the inhibition zone (DIZ) (Bacillus thuringiensis [5]): inactive
diameter of the inhibition zone (DIZ) (Klebsiella pneumoniae): inactive
diameter of the inhibition zone (DIZ) (Bacillus cereus [6]): inactive
diameter of the inhibition zone (DIZ) [7]: inactive
diameter of the inhibition zone (DIZ) (Saccharomyces cerevisiae): inactive
IC50 (Caco-2 [8]): 36.5 µM
Activity (HT-29 [9]): 32%
Activity (HeLa [10]): 55%
diameter of the inhibition zone (DIZ) (Candida albicans): inactive
IC50 (MCF7 [11]): 6.05 µM
Activity (HL-60 [12]): 2%
MIC (Bacillus cereus [13]): inactive
Activity (Caco-2 [14]): 4%
Activity (Caco-2 [15]): 48%
Activity (HeLa [16]): 5%
diameter of the inhibition zone (DIZ) (Micrococcus luteus): inactive
Activity (HT-29 [17]): 2%
diameter of the inhibition zone (DIZ) (Escherichia coli): inactive
Activity (SAOS-2 [18]): 41%
diameter of the inhibition zone (DIZ) (Staphylococcus aureus): inactive
diameter of the inhibition zone (DIZ) (Nakaseomyces glabratus): inactive
Activity (HL-60 [19]): 64%
diameter of the inhibition zone (DIZ) (Salmonella typhimurium): inactive
Activity (MCF7 [20]): 63%
diameter of the inhibition zone (DIZ) (Cyberlindnera jadinii): inactive
IC50 (HeLa [21]): 23.6 µM
IC50 (HT-29 [22]): 15 µM
MIC (Bacillus thuringiensis [23]): inactive
diameter of the inhibition zone (DIZ) (Bacillus subtilis [24]): inactive
MIC (Bacillus subtilis [25]): inactive
diameter of the inhibition zone (DIZ) (Candida tropicalis): inactive
diameter of the inhibition zone (DIZ) (Proteus vulgaris): inactive

CN[C@@H]1[C@H](O[C@H]2[C@H](O[C@H]3[C@H](O)[C@@H](O)[C@H](N=C(N)N)[C@@H](O)[C@@H]3N=C(N)N)O[C@@H](C)[C@]2(O)C=O)O[C@@H](CO)[C@H](O)[C@H]1O [STREPTOMYCIN]
MIC (Bacillus cereus [13]; ATCC 11778, 24 h): 64 µg/mL (≈ 110 µM)
MIC (Bacillus thuringiensis [23]): 64 µg/mL (≈ 110 µM)
MIC (Bacillus subtilis [25]; ATCC 6633, 24 h): 64 µg/mL (≈ 110 µM)
